The values that follow come from ChEMBL document CHEMBL4229349, “Challenging clinically unresponsive medullary thyroid cancer: Discovery and pharmacological activity of novel RET inhibitors” (Eur J Med Chem, 2018).

SMILES strings stand for the structures.

Data set [1] in a line: Metabolic stability in human liver microsomes assessed as parent compound remaining at 1 uM after 15 mins in presence of NADPH by HPLC-MS/MS analysis. It is filed as ADME, microsome. Particulars: read-out: Stability. An outline of the steps: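 The compound was incubated at 1 µM with human liver microsomes for 15 min, and the percentage of parent compound remaining was measured.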

The nature of data set [2]: Metabolic stability in human plasma assessed as parent compound remaining at 1 uM after 1 hr by HPLC-MS/MS analysis. Particulars: read-out: Stability. It is filed as ADME, cell-free. An outline of the steps:
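The compound was incubated in human plasma for 1 h, and stability was expressed as the percentage of parent compound remaining.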

With `Clc1ccc(SCc2n[nH]c(-c3ccc(Cl)cc3)n2)cc1`, in data set [1], the remaining at […], 1 µM was 40%. Also, the remaining at 1 h, 1 µM in data set [2] stood at 85%.
